Legend:
Assay type in all cases: functional
Chenopodium album [1] = assay: Herbicidal activity against Chenopodium album assessed as growth inhibition at 37.5 g of active ingredient/ha administered using post-emergence treatment measured 15 days post treatment protocol under greenhouse conditions
Procedure, shortened: (§1)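 Test agents were formulated as 100 g/L emulsified concentrates (DMF solvent, TW-80 emulsifier), diluted with water and sprayed postemergence on pot-grown weeds. Seeds were sown 1-3 cm deep in clay soil (pH 6.5, 1.6% organic matter, 37.3% clay, CEC […]) and grown at 15–30 °C in a greenhouse. Dicots were treated at the two-leaf stage. Untreated and DMF-treated plants served as controls. Activity was scored visually 15 days after treatment.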

Echinochloa crus-galli [2] = assay: Herbicidal activity against Echinochloa crus-galli (barnyard grass) assessed as growth inhibition at 75 g of active ingredient/ha administered using post-emergence treatment measured 15 days post treatment protocol under greenhouse conditions; procedure, shortened: as §1
Echinochloa crus-galli [3] = assay: Herbicidal activity against Echinochloa crus-galli (barnyard grass) assessed as growth inhibition at 37.5 g of active ingredient/ha administered using post-emergence treatment measured 15 days post treatment protocol under greenhouse conditions; procedure, shortened: as §1
Digitaria sanguinalis [4] = assay: Herbicidal activity against Digitaria sanguinalis (hairy crabgrass) assessed as growth inhibition at 150 g of active ingredient/ha administered using post-emergence treatment measured 15 days post treatment protocol under greenhouse conditions; procedure, shortened: as §1
Portulaca oleracea [5] = assay: Herbicidal activity against Portulaca oleracea assessed as growth inhibition at 37.5 g of active ingredient/ha administered using post-emergence treatment measured 15 days post treatment protocol under greenhouse conditions; procedure, shortened: as §1
Chenopodium album [6] = assay: Herbicidal activity against Chenopodium album assessed as growth inhibition at 150 g of active ingredient/ha administered using post-emergence treatment measured 15 days post treatment protocol under greenhouse conditions; procedure, shortened: as §1
Echinochloa crus-galli [7] = assay: Herbicidal activity against Echinochloa crus-galli (barnyard grass) assessed as growth inhibition at 150 g of active ingredient/ha administered using post-emergence treatment measured 15 days post treatment protocol under greenhouse conditions; procedure, shortened: as §1
Portulaca oleracea [8] = assay: Herbicidal activity against Portulaca oleracea assessed as growth inhibition at 75 g of active ingredient/ha administered using post-emergence treatment measured 15 days post treatment protocol under greenhouse conditions; procedure, shortened: as §1
Cerastium arvense [9] = assay: Herbicidal activity against Cerastium arvense assessed as growth inhibition at 75 g of active ingredient/ha administered using post-emergence treatment measured 15 days post treatment protocol under greenhouse conditions; procedure, shortened: as §1
Amaranthus retroflexus [10] = assay: Herbicidal activity against Amaranthus retroflexus assessed as growth inhibition at 150 g of active ingredient/ha administered using post-emergence treatment measured 15 days post treatment protocol under greenhouse conditions; procedure, shortened: as §1
Setaria viridis [11] = assay: Herbicidal activity against Setaria viridis (green foxtail) assessed as growth inhibition at 150 g of active ingredient/ha administered using post-emergence treatment measured 15 days post treatment protocol under greenhouse conditions; procedure, shortened: as §1
Setaria viridis [12] = assay: Herbicidal activity against Setaria viridis (green foxtail) assessed as growth inhibition at 75 g of active ingredient/ha administered using post-emergence treatment measured 15 days post treatment protocol under greenhouse conditions; procedure, shortened: as §1
Brassica juncea [13] = assay: Herbicidal activity against Brassica juncea assessed as growth inhibition at 75 g of active ingredient/ha administered using post-emergence treatment measured 15 days post treatment protocol under greenhouse conditions; procedure, shortened: as §1
Cerastium arvense [14] = assay: Herbicidal activity against Cerastium arvense assessed as growth inhibition at 150 g of active ingredient/ha administered using post-emergence treatment measured 15 days post treatment protocol under greenhouse conditions; procedure, shortened: as §1
Digitaria sanguinalis [15] = assay: Herbicidal activity against Digitaria sanguinalis (hairy crabgrass) assessed as growth inhibition at 75 g of active ingredient/ha administered using post-emergence treatment measured 15 days post treatment protocol under greenhouse conditions; procedure, shortened: as §1
Digitaria sanguinalis [16] = assay: Herbicidal activity against Digitaria sanguinalis (hairy crabgrass) assessed as growth inhibition at 37.5 g of active ingredient/ha administered using post-emergence treatment measured 15 days post treatment protocol under greenhouse conditions; procedure, shortened: as §1
Eclipta prostrata [17] = assay: Herbicidal activity against Eclipta prostrata assessed as growth inhibition at 75 g of active ingredient/ha administered using post-emergence treatment measured 15 days post treatment protocol under greenhouse conditions; procedure, shortened: as §1
Senna tora [18] = assay: Herbicidal activity against Senna tora assessed as growth inhibition at 37.5 g of active ingredient/ha administered using post-emergence treatment measured 15 days post treatment protocol under greenhouse conditions; procedure, shortened: as §1
Cerastium arvense [19] = assay: Herbicidal activity against Cerastium arvense assessed as growth inhibition at 37.5 g of active ingredient/ha administered using post-emergence treatment measured 15 days post treatment protocol under greenhouse conditions; procedure, shortened: as §1
Senna tora [20] = assay: Herbicidal activity against Senna tora assessed as growth inhibition at 150 g of active ingredient/ha administered using post-emergence treatment measured 15 days post treatment protocol under greenhouse conditions; procedure, shortened: as §1
Amaranthus retroflexus [21] = assay: Herbicidal activity against Amaranthus retroflexus assessed as growth inhibition at 75 g of active ingredient/ha administered using post-emergence treatment measured 15 days post treatment protocol under greenhouse conditions; procedure, shortened: as §1
Chenopodium album [22] = assay: Herbicidal activity against Chenopodium album assessed as growth inhibition at 75 g of active ingredient/ha administered using post-emergence treatment measured 15 days post treatment protocol under greenhouse conditions; procedure, shortened: as §1
Portulaca oleracea [23] = assay: Herbicidal activity against Portulaca oleracea assessed as growth inhibition at 150 g of active ingredient/ha administered using post-emergence treatment measured 15 days post treatment protocol under greenhouse conditions; procedure, shortened: as §1
Senna tora [24] = assay: Herbicidal activity against Senna tora assessed as growth inhibition at 75 g of active ingredient/ha administered using post-emergence treatment measured 15 days post treatment protocol under greenhouse conditions; procedure, shortened: as §1
Setaria viridis [25] = assay: Herbicidal activity against Setaria viridis (green foxtail) assessed as growth inhibition at 37.5 g of active ingredient/ha administered using post-emergence treatment measured 15 days post treatment protocol under greenhouse conditions; procedure, shortened: as §1
Brassica juncea [26] = assay: Herbicidal activity against Brassica juncea assessed as growth inhibition at 37.5 g of active ingredient/ha administered using post-emergence treatment measured 15 days post treatment protocol under greenhouse conditions; procedure, shortened: as §1
Brassica juncea [27] = assay: Herbicidal activity against Brassica juncea assessed as growth inhibition at 150 g of active ingredient/ha administered using post-emergence treatment measured 15 days post treatment protocol under greenhouse conditions; procedure, shortened: as §1
Eclipta prostrata [28] = assay: Herbicidal activity against Eclipta prostrata assessed as growth inhibition at 37.5 g of active ingredient/ha administered using post-emergence treatment measured 15 days post treatment protocol under greenhouse conditions; procedure, shortened: as §1
Amaranthus retroflexus [29] = assay: Herbicidal activity against Amaranthus retroflexus assessed as growth inhibition at 37.5 g of active ingredient/ha administered using post-emergence treatment measured 15 days post treatment protocol under greenhouse conditions; procedure, shortened: as §1

## Cc1nn(-c2cc(NS(C)(=O)=O)c(Cl)cc2Cl)c(=O)n1C(F)F [SULFENTRAZONE]
Chenopodium album [1]
  growth inhibition (GI): 100%
Echinochloa crus-galli [2]
  growth inhibition (GI): 50%
Echinochloa crus-galli [3]
  growth inhibition (GI): 50%
Digitaria sanguinalis [4]
  growth inhibition (GI): <50%
Portulaca oleracea [5]
  growth inhibition (GI): 100%
Chenopodium album [6]
  growth inhibition (GI): 100%
Echinochloa crus-galli [7]
  growth inhibition (GI): <50%
Portulaca oleracea [8]
  growth inhibition (GI): 100%
Cerastium arvense [9]
  growth inhibition (GI): 100%
Amaranthus retroflexus [10]
  growth inhibition (GI): 100%
Setaria viridis [11]
  growth inhibition (GI): >80%
Setaria viridis [12]
  growth inhibition (GI): 50%
Brassica juncea [13]
  growth inhibition (GI): 100%
Cerastium arvense [14]
  growth inhibition (GI): 100%
Digitaria sanguinalis [15]
  growth inhibition (GI): 50%
Digitaria sanguinalis [16]
  growth inhibition (GI): 50%
Eclipta prostrata [17]
  growth inhibition (GI): 100%
Senna tora [18]
  growth inhibition (GI): >80%
Cerastium arvense [19]
  growth inhibition (GI): >80%
Senna tora [20]
  growth inhibition (GI): >80%
Amaranthus retroflexus [21]
  growth inhibition (GI): 100%
Chenopodium album [22]
  growth inhibition (GI): 100%
Portulaca oleracea [23]
  growth inhibition (GI): 100%
Senna tora [24]
  growth inhibition (GI): >80%
Setaria viridis [25]
  growth inhibition (GI): <50%
Brassica juncea [26]
  growth inhibition (GI): >80%
Brassica juncea [27]
  growth inhibition (GI): 100%
Eclipta prostrata [28]
  growth inhibition (GI): 100%
Amaranthus retroflexus [29]
  growth inhibition (GI): 100%
